This is an account of results in PubChem BioAssay.

The nature of assay [1]: Her2 expression decrease, cell viability multiplex – SKBR3 breast tumor cells, AlphaScreen, ATP viability, primary screen (AID 461;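 active means Her2 level under about 52% in both replicate screens, with viability over 70% of control, limit read from the data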;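 on Her2 level: lower value means less Her2 protein in the cells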;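 on viability: percent of carrier control wells set as 100% viability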). The note with it: SKBR3 Her2 protein level, 18-24 h, measured here: SKBR3 viability, ATP luminescence, at 10 µM.
In assay [2] the target is Receptor tyrosine-protein kinase erbB-2 (Homo sapiens) (UniProt P04626). The assay is described as above. The note with it: 18-24 h, at 10 µM, stronger effect = lower value.
Assay [3] is described as follows: reduced viability of SK-BR-3 breast cancer cells – cell-based, 24 h, human, pilot screen (AID 572;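 active means viability at or below 10% of carrier control in both of two separate runs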;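 further: compound exposure lasted between 18 and 24 h rather than exactly 24 h; 100% = carrier-treated control wells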). The settings on record: SK-BR-3 viability, CellTiter-Glo luminescence, at 10 µM, stronger effect = lower value. (ATP-based viability assays read luminescence as a measure of living cells.)
Assay [4] is described as follows: HUVEC growth inhibition – cell-based, human, primary screen (AID 575).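 Further: 100% = median of untreated cell wells with 0.1% DMSO on each plate.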 The note with it: HUVEC proliferation, CellTiter-Glo luminescence, 72 h; at 10 µM; stronger effect = lower value. The procedure, abridged: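 material = primary HUVEC, no more than 12 passages | input = 1250 cells per well | controls = vehicle and MePR control wells | measured by = CTG luminescence | times = 72 h compound incubation | format = collagen-coated 384-well format | read-out = % viability vs DMSO wells | doses = single 10 µM dose, 0.1% DMSO, from 5x medium stock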

A short description of assay [5]: H69AR cell proliferation blockers – human, duplicate replicates, primary screen (AID 580;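 active means viability at or under a set limit in both replicates, limit being median viability minus 3 SD, cut at about 48% in these data, passing the limit was not always enough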;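 further: 100% = mean luminescence of untreated wells and 0% = no signal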). The note with it: H69AR lung tumor cells viability, ATP luminescence, 72 h; at 10 µM; stronger effect = lower value.
Assay [6] in a line: MRP1 drug-resistance reversers in H69AR cells – cell-based, doxorubicin co-treatment, pilot screen (AID 601;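 active means viability loss from added drug above about 55%, and viability with drug at most 40%, in both replicates, limit read from the data, passing the limit was not always enough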). The settings on record: CellTiter-Glo, 72 h, at 10 µM; for differential viability (reversal): stronger effect = higher value.
A short description of assay [7]: yeast transport mutant growth inhibition pilot in 384-well plates, post-Golgi transport modulator project (AID 636; in the data active means inhibition above about 31%). The note with it: absorbance 615 nm, about 18 h, stronger effect = higher value.
The nature of assay [8]: growth suppression of yeast trafficking mutant, preliminary HTS, modulators of trafficking downstream of Golgi apparatus project, 1536-format plate, OD 615 nm (AID 637; in the data active means inhibition above about 30%). The note with it: yeast transport mutant growth, absorbance 615 nm, 18 h; stronger effect = higher value.
Where [9] appears, read: H69AR cells + 2 uM doxorubicin, measured here: viability with 2 uM doxorubicin, stronger effect = lower value.
Setting [10] is: H69AR cells, compound alone cytotoxicity.

SMILES strings stand for the structures. Calls of active or inactive are those of the source.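 How the source made its calls, unless noted: active means viability at or below 30% in both replicate assays; inconclusive means viability at or below 30% in just one of the two assays; inactive means the rest.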

Chain of Receptor tyrosine-protein kinase erbB-2 (Homo sapiens) (P04626 whole entry, looked up): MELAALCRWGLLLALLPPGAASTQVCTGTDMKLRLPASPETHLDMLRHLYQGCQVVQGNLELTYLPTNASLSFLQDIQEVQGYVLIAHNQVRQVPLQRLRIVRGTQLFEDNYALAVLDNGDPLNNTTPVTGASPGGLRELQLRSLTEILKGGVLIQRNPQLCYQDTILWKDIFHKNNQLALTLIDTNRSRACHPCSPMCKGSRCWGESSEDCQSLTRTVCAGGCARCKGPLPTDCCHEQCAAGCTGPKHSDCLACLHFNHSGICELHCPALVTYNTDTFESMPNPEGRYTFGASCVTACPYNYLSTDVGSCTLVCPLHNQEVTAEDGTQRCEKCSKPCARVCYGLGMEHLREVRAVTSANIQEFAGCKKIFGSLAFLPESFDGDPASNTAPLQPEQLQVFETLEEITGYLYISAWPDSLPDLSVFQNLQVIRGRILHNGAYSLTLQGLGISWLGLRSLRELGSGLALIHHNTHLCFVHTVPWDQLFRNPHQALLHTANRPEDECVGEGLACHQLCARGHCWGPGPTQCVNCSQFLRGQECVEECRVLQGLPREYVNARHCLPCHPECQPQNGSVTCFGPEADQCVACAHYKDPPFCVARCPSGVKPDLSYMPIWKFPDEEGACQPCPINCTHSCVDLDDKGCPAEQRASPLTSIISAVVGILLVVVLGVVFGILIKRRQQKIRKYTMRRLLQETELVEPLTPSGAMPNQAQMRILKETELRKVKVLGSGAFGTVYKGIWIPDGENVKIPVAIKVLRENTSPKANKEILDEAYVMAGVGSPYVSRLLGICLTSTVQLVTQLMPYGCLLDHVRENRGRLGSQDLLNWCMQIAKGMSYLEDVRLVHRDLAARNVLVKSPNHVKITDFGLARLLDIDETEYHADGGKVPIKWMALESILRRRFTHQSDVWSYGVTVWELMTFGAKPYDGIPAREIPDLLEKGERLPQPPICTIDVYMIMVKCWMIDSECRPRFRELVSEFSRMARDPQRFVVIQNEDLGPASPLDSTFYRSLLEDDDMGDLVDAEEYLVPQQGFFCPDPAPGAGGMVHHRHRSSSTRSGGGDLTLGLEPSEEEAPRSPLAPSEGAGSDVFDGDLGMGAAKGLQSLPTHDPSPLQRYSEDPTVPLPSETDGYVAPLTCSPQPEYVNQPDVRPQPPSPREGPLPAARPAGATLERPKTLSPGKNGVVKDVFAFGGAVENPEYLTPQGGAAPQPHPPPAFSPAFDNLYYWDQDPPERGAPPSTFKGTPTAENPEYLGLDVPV

As usually defined, the viability is a read-out of living cells in per cent, often relative to untreated cells. One may read the inhibition as the relative decrease from the control value, in per cent. Turning to `COCCSc1nnc(NC(=O)Cc2ccccc2OC)s1`, the viability in assay [1] was 106%; in assay [3], 106% (inactive); in assay [4] it was 91% (inactive); in assay [5] it was 98.9% (inactive); in assay [6] (setting [9]) it was 91%; in assay [6] (setting [10]) it was 98.9%. Moreover, in assay [2], the Her2 level is 76% (inactive). In assay [6] (H69AR cells + 2 uM doxorubicin), the differential viability (reversal) was 7.86% (inactive). Besides, the inhibition in assay [7] is -5.39% (inactive); in assay [8], -1.67% (inactive).

As to `CN(C(=O)c1ccccc1Cl)c1ccccc1`, the viability in assay [1] is 93.5%; in assay [3], 93.5% (inactive); in assay [4], 92.8% (inactive); in assay [5] it was 106% (inactive); in assay [6] (setting [9]), 82%; in assay [6] (setting [10]) it was 106%. Also, the Her2 level in assay [2] is 83.5% (inactive). Moreover, the differential viability (reversal) in assay [6] (H69AR cells + 2 uM doxorubicin) is 23.6% (inactive). The inhibition was -8.63% (inactive) in assay [7] and 0.95% (inactive) in assay [8].

Turning to `CCCCn1nnc(NC(=O)Cc2ccc(Cl)cc2)n1`, the viability was 112% in assay [1]; 112% (inactive) in assay [3]; 106% (inactive) in assay [4]; 90% (inactive) in assay [5]; 72.1% in assay [6] (setting [9]); 90% in assay [6] (setting [10]). In assay [2], the Her2 level was 134% (inactive). Further, in assay [6] (H69AR cells + 2 uM doxorubicin), the differential viability (reversal) is 17.9% (inactive). For the same molecule, the inhibition in assay [7] was -3.9% (inactive); in assay [8] it was -3.5% (inactive).

Turning to `CCCCCC1CC(CC(C)C(=O)Nc2nncs2)C(=O)O1` (stereo not given), the viability in assay [1] was 90.5%; in assay [3], 90.5% (inactive); in assay [4] it was 85.2% (inactive); in assay [5] it was 93.3% (inactive); in assay [6] (setting [9]) it was 85.4%; in assay [6] (setting [10]), 93.3%. Moreover, in assay [2], the Her2 level was 86.5% (inactive). Also, the differential viability (reversal) in assay [6] (H69AR cells + 2 uM doxorubicin) is 7.83% (inactive). The results for the inhibition in assay [7] and in assay [8] were -5.6% (inactive) and -2.86% (inactive), respectively.

As for `CCC(=O)N1CCc2cc(Br)cc(S(=O)(=O)CCC(=O)NCC3CCCO3)c21` (stereo not given), the viability in assay [1] was 118%; in assay [3], 118% (inactive); in assay [4], 106% (inactive); in assay [5], 92.8% (inactive); in assay [6] (setting [9]), 79.4%; in assay [6] (setting [10]), 92.8%. Besides, in assay [2], the Her2 level is 90% (inactive). The differential viability (reversal) in assay [6] (H69AR cells + 2 uM doxorubicin) was 13.4% (inactive). Besides, the inhibition in assay [7] was -6.35% (inactive); in assay [8], 6% (inactive).

In the case of `C/C(=N\O)C(C)/[N+]([O-])=C/c1nc(C)c(C)n1O` (stereo not given), the viability in assay [1] is 95.5%; in assay [3], 95.5% (inactive); in assay [4] it was 97% (inactive); in assay [5], 92.8% (inactive); in assay [6] (setting [9]), 102%; in assay [6] (setting [10]), 92.8%. In assay [2], the Her2 level is 109% (inactive). Besides, the differential viability (reversal) in assay [6] (H69AR cells + 2 uM doxorubicin) is -8.95% (inactive). The inhibition was -0.27% (inactive) in assay [7] and 0.48% (inactive) in assay [8].

Turning to `Fc1cccc2sc(N3CCOCC3)nc12`, the viability was 93.5% in assay [1]; 93.5% (inactive) in assay [3]; 83.9% (inactive) in assay [4]; 96.8% (inactive) in assay [5]; 81.4% in assay [6] (setting [9]); 96.8% in assay [6] (setting [10]). In addition, in assay [2], the Her2 level was 80.5% (inactive). Besides, in assay [6] (H69AR cells + 2 uM doxorubicin), the differential viability (reversal) is 15.4% (inactive). Moreover, the inhibition in assay [7] was -4.87% (inactive); in assay [8], 5.17% (inactive).

On to `COc1cccc(CNc2cccc3cccnc23)c1O`, for which the viability is 102% in assay [1]; 102% (inactive) in assay [3]; 73.5% (inactive) in assay [4]; 78.4% (inactive) in assay [5]; 93% in assay [6] (setting [9]); 78.4% in assay [6] (setting [10]). Moreover, the Her2 level in assay [2] was 82.5% (inactive). The differential viability (reversal) in assay [6] (H69AR cells + 2 uM doxorubicin) is -14.6% (inactive). Moreover, the inhibition in assay [7] was -3.16% (inactive); in assay [8], -1.97% (inactive).

Consider `N#Cc1c(N)c(C(=O)c2ccccc2)n2c1CCCC2`, for which the viability in assay [1] was 103%; in assay [3], 103% (inactive); in assay [4], 97.7% (inactive); in assay [5], 93.1% (inactive); in assay [6] (setting [9]), 99.2%; in assay [6] (setting [10]), 93.1%. Also, the Her2 level in assay [2] was 71% (inactive). Moreover, in assay [6] (H69AR cells + 2 uM doxorubicin), the differential viability (reversal) was -6.13% (inactive). Further, the inhibition in assay [7] was -8.92% (inactive); in assay [8] it was -0.66% (inactive).

For `O=C(CN(CCc1ccccc1)C(=O)CN1C(=O)COc2ccccc21)NCc1ccco1`, the viability was 88.5% in assay [1]; 88.5% (inactive) in assay [3]; 102% (inactive) in assay [4]; 78.6% (inactive) in assay [5]; 78% in assay [6] (setting [9]); 78.6% in assay [6] (setting [10]). In addition, the Her2 level in assay [2] is 87.5% (inactive). Moreover, the differential viability (reversal) in assay [6] (H69AR cells + 2 uM doxorubicin) was 0.605% (inactive). The inhibition in assay [7] is -0.65% (inactive); in assay [8] it was -1.15% (inactive).

`O=C(CN1CCN(C(=O)c2ccccc2)CC1)Nc1ncc(Br)cc1Br`: the viability in assay [1] is 76.5%; in assay [3], 76.5% (inactive); in assay [4] it was 92.2% (inactive); in assay [5], 77.9% (inactive); in assay [6] (setting [9]), 84.8%; in assay [6] (setting [10]), 77.9%. Moreover, the Her2 level in assay [2] was 100% (inactive). Also, in assay [6] (H69AR cells + 2 uM doxorubicin), the differential viability (reversal) was -6.92% (inactive). The inhibition in assay [7] was -2.4% (inactive); in assay [8] it was -5.74% (inactive).

As to `O=c1[nH]c2c(s1)C(c1ccco1)C1C3CCC(C3)C1S2` (stereo not given), the viability in assay [1] was 100%; in assay [3], 100% (inactive); in assay [4], 113% (inactive); in assay [5], 78.8% (inactive); in assay [6] (setting [9]) it was 89.3%; in assay [6] (setting [10]) it was 78.8%. Further, the Her2 level in assay [2] is 80% (inactive). The differential viability (reversal) in assay [6] (H69AR cells + 2 uM doxorubicin) was -10.5% (inactive). The figures for the inhibition in assay [7] and in assay [8] were -3.29% (inactive) and 2.73% (inactive), respectively.

Take `CCCS(=O)(=O)NCCc1cc2cc(C)c(C)cc2[nH]c1=O`: the viability in assay [1] is 106%; in assay [3], 106% (inactive); in assay [4] it was 101% (inactive); in assay [5], 96.3% (inactive); in assay [6] (setting [9]), 87.7%; in assay [6] (setting [10]), 96.3%. Moreover, the Her2 level in assay [2] is 90% (inactive). Further, the differential viability (reversal) in assay [6] (H69AR cells + 2 uM doxorubicin) is 8.55% (inactive). The inhibition was -8.22% (inactive) in assay [7] and -0.63% (inactive) in assay [8].

Turning to `O=C(c1ccccc1Cl)N1CCc2ccccc2C1`, the viability was 97% in assay [1]; 97% (inactive) in assay [3]; 97.1% (inactive) in assay [4]; 83% (inactive) in assay [5]; 81.5% in assay [6] (setting [9]); 83% in assay [6] (setting [10]). Further, in assay [2], the Her2 level is 75% (inactive). Moreover, the differential viability (reversal) in assay [6] (H69AR cells + 2 uM doxorubicin) is 1.55% (inactive). Besides, the results for the inhibition in assay [7] and in assay [8] were -8.49% (inactive) and -5.4% (inactive), respectively.

Consider `COc1ccc2c(c1)C(=NO)c1cc(OC)ccc1-2`, for which the viability in assay [1] was 120%; in assay [3] it was 120% (inactive); in assay [4], 58.5% (inactive); in assay [5] it was 83.8% (inactive); in assay [6] (setting [9]), 90%; in assay [6] (setting [10]), 83.8%. For the same molecule, in assay [2], the Her2 level was 61.5% (inactive). In addition, in assay [6] (H69AR cells + 2 uM doxorubicin), the differential viability (reversal) was -6.16% (inactive). Also, the inhibition in assay [7] is -8.24% (inactive); in assay [8], 2% (inactive).
